Laboratory results reported in ChEMBL document CHEMBL3392953, “Synthesis and biological evaluation of furanoallocolchicinoids” (J Med Chem, 2015).

What was measured:
HEK293 [1] = experiment: Cytotoxicity against HEK293 cells after 72 hrs by MTT assay; type: functional, cell-based; settings: Homo sapiens, HEK293, 72 h
Summary of the method: (§1)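 Cells seeded at 3x10^5 cells/mL 24 h before assay (HEK293, AsPC-1 in DMEM; Jurkat, W1308 in RPMI-1640; 10% FCS, 2-ME). Tenfold dilutions from […] to 1 nM added; untreated cells as controls. 72 h incubation, MTT 250 µg/ml added for last 6 h, formazan dissolved in DMSO, OD read. IC50 from titration curves; inhibition index = 1 − OD(treated)/OD(control).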

ASPC1 [2] = experiment: Cytotoxicity against human AsPC1 cells after 72 hrs by MTT assay; type: functional, cell-based; settings: ASPC1, 72 h; summary of the method: as §1
[3] = Cytotoxicity against mouse W1308 cells after 72 hrs by MTT assay; type: functional, cell-based; settings: W1308, 72 h; summary of the method: as §1
Jurkat [4] = experiment: Cytotoxicity against human Jurkat cells after 72 hrs by MTT assay; type: functional, cell-based; summary of the method: as §1
HEK293 [5] = experiment: Growth inhibition of HEK293 cells at 100 uM after 72 hrs by MTT assay; type: functional; settings: Homo sapiens, HEK293, 72 h; read-out: GI
[6] = Growth inhibition of mouse W1308 cells at 100 uM after 72 hrs by MTT assay; type: functional; settings: W1308, 72 h, read-out: GI
ASPC1 [7] = experiment: Growth inhibition of human AsPC1 cells at 100 uM after 72 hrs by MTT assay; type: functional; settings: ASPC1, 72 h, read-out: GI
Jurkat [8] = experiment: Growth inhibition of human Jurkat cells at 100 uM after 72 hrs by MTT assay; type: functional; settings: read-out: GI
Mus musculus [9] = experiment: Toxicity in C57BL/6 mouse assessed as interphase microtubule de-stabilizing activity by measuring influx of rhodamine in to heart at 1 mg/kg, iv co-administered with rhodamine B by fluorimetry; type: organism-based; set-up: dose 1 mg/kg, route intravenous; settings: in vivo
Summary of the method: (§2)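 Intact mice, 6–8 wk, 3 per group; compound dissolved in DMSO at 20 mM, 4 µl diluted into 200 µl saline (1 mg/kg), mixed with 50 µl rhodamine B, single i.v. injection; controls DMSO plus rhodamine B. Killed 4 h later; organs cut, extracted in 0.3N acid in ethanol 2 h at 37 °C, centrifuged, supernatant fluorescence read with 540 nm filter.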

Mus musculus [10] = experiment: Toxicity in C57BL/6 mouse assessed as interphase microtubule de-stabilizing activity by measuring leakage of rhodamine through the gut at 1 mg/kg, iv co-administered with rhodamine B by fluorimetry; type: organism-based; set-up: dose 1 mg/kg, route intravenous; settings: in vivo; summary of the method: as §2
[11] = Reduction in blood-brain barrier permeability in […]; type: ADME, tissue-based, C57BL/6, Endothelial cell; set-up: scale not given: the % may be the effect or the level left; settings: mouse; summary of the method: as §2
[12] = Inhibition of lamb brain tubulin polymerization assessed as reduction in microtubule assembly by spectrophotometry; set-up: species or system Ovis aries
Summary of the method: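 Tubulin purified from lamb brain by ammonium sulfate fractionation and ion-exchange chromatography. Assembly in 20 mM sodium phosphate, 1 mM EGTA, 10 mM MgCl2, 3.4 M glycerol, 1 mM GTP, pH 6.5, started by warming to 37 °C; turbidity followed at 350 nm over time. Inhibition plotted against ligand:tubulin molar ratio.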

Mus musculus [13] = experiment: Toxicity in C57BL/6 mouse assessed as interphase microtubule de-stabilizing activity by measuring influx of rhodamine in to spleen at 1 mg/kg, iv co-administered with rhodamine B by fluorimetry; type: organism-based; set-up: dose 1 mg/kg, route intravenous; settings: in vivo; summary of the method: as §2

COC(=O)CCCCCCCCc1cc2cc3c(cc2o1)[C@@H](NC(C)=O)CCc1cc(OC)c(OC)c(OC)c1-3
IC50 (HEK293 [1]): > 100 µM | IC50 (ASPC1 [2]): > 100 µM | IC50 [3]: > 100 µM | IC50 (Jurkat [4]): > 100 µM

COc1cc2c(c(OC)c1OC)-c1cc3cc(CCO)oc3cc1[C@@H](NC(C)=O)CC2
inhibition of growth at 100 µM (HEK293 [5]): 50% | inhibition of growth at 100 µM [6]: 50% | inhibition of growth at 100 µM (ASPC1 [7]): 50% | inhibition of growth at 100 µM (Jurkat [8]): 50% | IC50 (HEK293 [1]): 1 µM | IC50 (ASPC1 [2]): 2 µM | IC50 [3]: 1 µM | IC50 (Jurkat [4]): 1 µM

COc1cc2c(c(OC)c1OC)-c1cc3cc(-c4ccccc4)oc3cc1[C@@H](NC(C)=O)CC2
IC50 (HEK293 [1]): 4 µM | IC50 (ASPC1 [2]): 20 µM | IC50 [3]: 8 µM | IC50 (Jurkat [4]): 4 µM

CCN(CC)Cc1cc2cc3c(cc2o1)[C@@H](NC(C)=O)CCc1cc(OC)c(OC)c(OC)c1-3
IC50 (HEK293 [1]): > 100 µM | IC50 (ASPC1 [2]): 20 µM | IC50 [3]: > 100 µM | IC50 (Jurkat [4]): > 100 µM

COc1cc2c(c(OC)c1OC)-c1cc3cc(-c4ccccn4)oc3cc1[C@@H](NC(C)=O)CC2
IC50 (HEK293 [1]): 20 µM | IC50 (ASPC1 [2]): 20 µM | IC50 [3]: 10 µM | IC50 (Jurkat [4]): 20 µM

COc1ccc(/C=C\c2cc(OC)c(OC)c(OC)c2)cc1O [COMBRETASTATIN A4]
Activity (Mus musculus [9]): Toxic | Activity (Mus musculus [10]): Toxic | Activity [11]: 40% | ligand/tubulin molar ratio [12]: 0.09 | Activity (Mus musculus [13]): Toxic
